Test results as given in ChEMBL document CHEMBL1144782, “Isoindolo[2,1-a]quinoxaline derivatives, novel potent antitumor agents with dual inhibition of tubulin polymerization and topoisomerase I” (2008).

Experiments:
[1] = test system: MCF7; test: Cell viability against human MCF7 cells at 10 uM; assay type: functional
[2] = test system: HOP-92; test: Antitumor activity against human HOP92 cells; assay type: functional
How it was run: (§1)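 Run by the NCI in its in vitro disease-oriented screen of about 60 human tumour cell lines. For each line it reports pGI50 (50% net growth inhibition), pTGI (total growth inhibition) and pLC50 (50% net cell death), each as –log molar concentration. Where an effect was not reached within the tested range, the highest tested concentration was used.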

[3] = test system: COLO 205; test: Antitumor activity against human COLO205 cells; assay type: functional; how it was run: as §1
[4] = test system: DU-145; test: Antitumor activity against human DU145 cells; assay type: functional; how it was run: as §1
[5] = test system: NCI-H522; test: Antitumor activity against human NCI-H522 cells; assay type: functional; how it was run: as §1
[6] = test system: SK-MEL-5; test: Antitumor activity against human SKMEL5 cells; assay type: functional; how it was run: as §1
[7] = test system: MCF7; test: Growth inhibition of human MCF7 cells after 72 hrs by MTT assay; assay type: functional; settings: MCF7, 72 h
How it was run: (§2)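 Growth inhibition by MTT after 72 h incubation. Resistant sublines: LoVoDoxo and MCF-7 MDR were kept in 0.1 µg/mL doxorubicin; CEMVbl-100 was selected against vinblastine. GI50 given as mean ± SEM of three independent experiments. Resistance index is resistant-line GI50 over parental GI50.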

[8] = test system: PC-3; test: Antitumor activity against human PC3 cells; assay type: functional; how it was run: as §1
[9] = test system: NCI-H460; test: Cell viability against human NCI-H460 cells at 10 uM; assay type: functional
[10] = test system: HCT-116; test: Antitumor activity against human HCT116 cells; assay type: functional; how it was run: as §1
[11] = test system: SF-539; test: Antitumor activity against human SF539 cells; assay type: functional; how it was run: as §1
[12] = test system: SNB-75; test: Antitumor activity against human SNB75 cells; assay type: functional; settings: Homo sapiens, SNB-75; how it was run: as §1
[13] = test system: SK-MEL-2; test: Antitumor activity against human SKMEL2 cells; assay type: functional; how it was run: as §1
[14] = test system: 786-0; test: Antitumor activity against human 786-0 cells; assay type: functional; how it was run: as §1
[15] = test system: CAKI-1; test: Antitumor activity against human CAKI1 cells; assay type: functional; how it was run: as §1
[16] = test system: MCF7; test: Resistance index, Ratio of GI50 for human multidrug-resistant MCF7 cells to GI50 for human MCF7 cells; assay type: functional; how it was run: as §2
[17] = biological target: Tubulin (Sus scrofa) (UniProt P02554+P02550); test: Inhibition of pig brain tubulin polymerization
[18] = test system: CCRF-CEM; test: Resistance index, Ratio of GI50 for human vinblastine-resistant CEM cells to GI50 for human CEM cells; assay type: functional
[19] = Antitumor activity against human NCI-H322 cells; assay type: functional; how it was run: as §1
[20] = test system: EKVX; test: Antitumor activity against human EKVX cells; assay type: functional; how it was run: as §1
[21] = test system: MCF7; test: Antitumor activity against human MCF7 cells; assay type: functional; how it was run: as §1
[22] = test system: SK-OV-3; test: Antitumor activity against human SKOV3 cells; assay type: functional; how it was run: as §1
[23] = test system: LOX IMVI; test: Antitumor activity against human LOXIMVI cells; assay type: functional; how it was run: as §1
[24] = test system: Malme-3M; test: Antitumor activity against human MALME3M cells; assay type: functional; how it was run: as §1
[25] = test system: SF-268; test: Antitumor activity against human SF268 cells; assay type: functional; how it was run: as §1
[26] = test system: M14; test: Antitumor activity against human M14 cells; assay type: functional; how it was run: as §1
[27] = test system: OVCAR-4; test: Antitumor activity against human OVCAR4 cells; assay type: functional; how it was run: as §1
[28] = test system: HCT-15; test: Antitumor activity against human HCT15 cells; assay type: functional; how it was run: as §1
[29] = test system: A549; test: Antitumor activity against human A549 cells; assay type: functional; how it was run: as §1
[30] = test system: HCC 2998; test: Antitumor activity against human HCC2998 cells; assay type: functional; how it was run: as §1
[31] = test system: SN12C; test: Antitumor activity against human SN12C cells; assay type: functional; how it was run: as §1
[32] = Antitumor activity against human […] cells; assay type: functional; how it was run: as §1
[33] = test system: OVCAR-3; test: Antitumor activity against human OVCAR-3 cells; assay type: functional; how it was run: as §1
[34] = test system: SK-MEL-28; test: Antitumor activity against human SKMEL28 cells; assay type: functional; how it was run: as §1
[35] = test system: A498; test: Antitumor activity against human A498 cells; assay type: functional; how it was run: as §1
[36] = test system: RPMI-8226; test: Antitumor activity against human RPMI8226 cells; assay type: functional; how it was run: as §1
[37] = test system: SNB-19; test: Antitumor activity against human SNB19 cells; assay type: functional; how it was run: as §1
[38] = test system: MDA-MB-435; test: Antitumor activity against human MDA-MB-435 cells; assay type: functional; how it was run: as §1
[39] = test system: IGROV-1; test: Antitumor activity against human IGROV1 cells; assay type: functional; how it was run: as §1
[40] = test system: NCI/ADR-RES; test: Antitumor activity against human NCI/ADR-RES cells; assay type: functional; how it was run: as §1
[41] = test system: RXF 393; test: Antitumor activity against human RXF393 cells; assay type: functional; how it was run: as §1
[42] = read-out: Log LC50 (the source's name) (converted)

Sequence of Tubulin (Sus scrofa) (P02550 whole entry, looked up): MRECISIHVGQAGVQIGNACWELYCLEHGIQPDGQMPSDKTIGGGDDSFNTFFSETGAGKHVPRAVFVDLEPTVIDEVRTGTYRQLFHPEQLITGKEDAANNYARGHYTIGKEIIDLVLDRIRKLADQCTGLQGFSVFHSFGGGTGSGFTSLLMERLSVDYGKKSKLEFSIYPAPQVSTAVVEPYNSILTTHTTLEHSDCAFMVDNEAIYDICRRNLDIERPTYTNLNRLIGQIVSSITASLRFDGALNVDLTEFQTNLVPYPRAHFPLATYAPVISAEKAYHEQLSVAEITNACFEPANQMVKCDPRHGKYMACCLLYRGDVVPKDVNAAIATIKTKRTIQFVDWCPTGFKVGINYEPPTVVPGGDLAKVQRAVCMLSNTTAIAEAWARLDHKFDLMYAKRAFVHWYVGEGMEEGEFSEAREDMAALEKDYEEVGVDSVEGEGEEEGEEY
Sequence of Tubulin (Sus scrofa) (P02554 whole entry, looked up): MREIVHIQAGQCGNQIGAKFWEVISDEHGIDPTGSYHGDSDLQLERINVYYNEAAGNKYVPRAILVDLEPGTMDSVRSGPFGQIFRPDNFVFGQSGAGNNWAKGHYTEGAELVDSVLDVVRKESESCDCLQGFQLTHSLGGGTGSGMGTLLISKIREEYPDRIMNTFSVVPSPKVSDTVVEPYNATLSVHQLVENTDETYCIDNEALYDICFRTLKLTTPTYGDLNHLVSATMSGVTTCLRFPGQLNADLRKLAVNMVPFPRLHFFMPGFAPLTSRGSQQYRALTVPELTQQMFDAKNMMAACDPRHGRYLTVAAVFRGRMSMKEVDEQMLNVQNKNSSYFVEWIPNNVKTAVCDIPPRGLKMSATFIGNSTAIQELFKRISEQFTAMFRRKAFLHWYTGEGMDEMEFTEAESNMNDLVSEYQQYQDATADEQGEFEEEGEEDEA

Structure (SMILES): O=c1[nH]c2cc(Cl)c(Cl)cc2n2cc3ccccc3c12
- Activity [1]: 10%
- GI50 [2]: 18.2 µM
- LC50 [2]: 66.1 µM
- TGI ([2]; read-out: pTGI (converted)): 34.7 µM
- GI50 [3]: 29.5 µM
- LC50 [3]: > 100 µM
- TGI ([3]; read-out: pTGI (converted)): 39.8 µM
- GI50 [4]: 31.6 µM
- GI50 ([4]; Homo sapiens, DU-145): 17.8 µM
- CC50 ([4]; Homo sapiens, DU-145, read-out: Log LC50 (the source's name) (converted)): 56.2 µM
- GI50 [5]: 10.2 µM
- CC50 [5, 42]: 93.3 µM
- TGI ([5]; read-out: pTGI (converted)): 30.9 µM
- GI50 [6]: 20 µM
- LC50 [6]: 87.1 µM
- TGI ([6]; read-out: pTGI (converted)): 41.7 µM
- GI50 [7]: 3.3 µM
- GI50 [8]: 17.4 µM
- LC50 (50% net cell death) [8]: 56.2 µM
- TGI ([8]; read-out: pTGI (converted)): 30.9 µM
- Activity [9]: 0%
- GI50 [10]: 20.9 µM
- LC50 [10]: 58.9 µM
- TGI ([10]; read-out: pTGI (converted)): 35.5 µM
- GI50 [11]: 19.1 µM
- LC50 (50% net cell kill) [11]: 81.3 µM
- TGI ([11]; read-out: pTGI (converted)): 39.8 µM
- GI50 [12]: 21.4 µM
- LC50 [12]: > 100 µM
- TGI ([12]; read-out: pTGI (converted)): 53.7 µM
- GI50 [13]: 25.1 µM
- LC50 [13]: > 100 µM
- TGI ([13]; read-out: pTGI (converted)): 53.7 µM
- GI50 [14]: 25.1 µM
- CC50 [14, 42]: 63.1 µM
- TGI ([14]; read-out: pTGI (converted)): 39.8 µM
- GI50 [15]: 20.4 µM
- LC50 [15]: 58.9 µM
- TGI ([15]; read-out: pTGI (converted)): 34.7 µM
- RatioGI50 [16]: 2.3
- Activity [17]: > 10 µM
- RatioGI50 [18]: 0.86
- GI50 [19]: 13.5 µM
- LC50 (50% net cell death) [19]: 55 µM
- TGI ([19]; read-out: pTGI (converted)): 26.9 µM
- GI50 [20]: 21.9 µM
- LC50 (50% net cell kill) [20]: 87.1 µM
- TGI ([20]; read-out: pTGI (converted)): 43.7 µM
- GI50 [21]: 21.4 µM
- LC50 (50% net cell kill) [21]: 72.4 µM
- TGI ([21]; read-out: pTGI (converted)): 39.8 µM
- GI50 [22]: 18.2 µM
- LC50 (50% net cell kill) [22]: 61.7 µM
- TGI ([22]; read-out: pTGI (converted)): 33.1 µM
- GI50 [23]: 17.4 µM
- LC50 (50% net cell kill) [23]: 56.2 µM
- TGI ([23]; read-out: pTGI (converted)): 30.9 µM
- GI50 [24]: 17 µM
- CC50 [24, 42]: 63.1 µM
- TGI ([24]; read-out: pTGI (converted)): 32.4 µM
- GI50 [25]: 24 µM
- CC50 [25, 42]: 75.9 µM
- TGI ([25]; read-out: pTGI (converted)): 42.7 µM
- GI50 [26]: 22.9 µM
- CC50 [26, 42]: 69.2 µM
- TGI ([26]; read-out: pTGI (converted)): 39.8 µM
- GI50 [27]: 20.4 µM
- LC50 (50% net cell kill) [27]: > 100 µM
- TGI ([27]; read-out: pTGI (converted)): 50.1 µM
- GI50 [28]: 16.6 µM
- CC50 [28, 42]: 55 µM
- TGI ([28]; read-out: pTGI (converted)): 30.2 µM
- GI50 [29]: 19.1 µM
- CC50 [29, 42]: 63.1 µM
- TGI ([29]; read-out: pTGI (converted)): 34.7 µM
- GI50 [30]: 0.813 µM
- LC50 [30]: 43.7 µM
- TGI ([30]; read-out: pTGI (converted)): 18.6 µM
- GI50 [31]: 15.8 µM
- LC50 [31]: 55 µM
- TGI ([31]; read-out: pTGI (converted)): 29.5 µM
- GI50 [32]: 17.4 µM
- LC50 [32]: 61.7 µM
- TGI ([32]; read-out: pTGI (converted)): 32.4 µM
- GI50 [33]: 18.6 µM
- LC50 (50% net cell death) [33]: 57.5 µM
- TGI ([33]; read-out: pTGI (converted)): 32.4 µM
- GI50 [34]: 33.1 µM
- CC50 [34, 42]: > 100 µM
- TGI ([34]; read-out: pTGI (converted)): > 100 µM
- GI50 [35]: 15.8 µM
- CC50 [35, 42]: 56.2 µM
- TGI ([35]; read-out: pTGI (converted)): 30.2 µM
- GI50 [36]: 22.4 µM
- CC50 [36, 42]: > 100 µM
- TGI ([36]; read-out: pTGI (converted)): 49 µM
- GI50 [37]: 21.9 µM
- CC50 [37, 42]: > 100 µM
- TGI ([37]; read-out: pTGI (converted)): 56.2 µM
- GI50 [38]: 17 µM
- LC50 (50% net cell death) [38]: 55 µM
- TGI ([38]; read-out: pTGI (converted)): 30.2 µM
- GI50 [39]: 17.4 µM
- CC50 [39, 42]: 56.2 µM
- TGI ([39]; read-out: pTGI (converted)): 30.9 µM
- GI50 [40]: 17.8 µM
- LC50 [40]: 56.2 µM
- TGI ([40]; read-out: pTGI (converted)): 31.6 µM
- GI50 [41]: 17.4 µM
- CC50 [41, 42]: 56.2 µM
- TGI ([41]; read-out: pTGI (converted)): 30.9 µM
